Measurements from different studies.
Compare with care: the assays were run in different laboratories.
Effect on: cell growth or viability

N.N.[Cl][Pt][Cl]  IC50 (HEK293; MTT; 72 h): 28.4 µM
O=S(=O)([O-])C(F)(F)F.OCc1ccnc(-c2cc(CO)ccn2)c1.[Ru+2].c1cc[cH-]c1.c1ccc(P(c2ccccc2)c2ccccc2)cc1  IC50 (HEK293; MTT; 48 h): 6.7 µM
CNCCN(C)C(=O)Oc1c(Cl)c(C)nc(C)c1-c1ccc(Oc2ccc(OC(F)(F)F)cc2)cc1  IC50 (HEK293): > 10 µM
Cc1cccc2[nH]cc(CNCC3(N4CCCC4)COC3)c12  viability (T98G; 30 µM, 48 h): 60.1%
Cc1cccc(-c2cccc(C)n2)n1.Cc1cccc(-c2cccc(C)n2)n1.F[P-](F)(F)(F)(F)F.F[P-](F)(F)(F)(F)F.[Ru+2].c1ccc2cc(-c3nc4c5cccnc5c5ncccc5c4[nH]3)ccc2c1  EC50 (SK-MEL-28; resazurin; dark): 31.8 µM
Cc1ccc2c(CNCC3(N4CCCC4)COC3)c[nH]c2c1  viability (T98G; 30 µM, 48 h): 98.5%
CCCCCCCSc1ccc(CC(C)NCC(O)c2cccc(Cl)c2)cc1 (stereo not drawn)  IC50 (HEK293): > 10 µM
N.N.[Cl][Pt][Cl]  EC50 (SK-MEL-28; resazurin; dark): 3.38 µM
Cc1c(C)c2c(c(C)c1O)CC[C@](C)(C(=O)NC1CCC(CN3CCC(c4c[nH]c5ccccc45)CC3)CC1)O2 (stereo partly drawn)  IC50 (HEK293): > 10 µM
N.N.[Cl][Pt][Cl]  IC50 (NCI-H1975; MTT; 72 h): 6 µM
Cc1cc(O)cc2c(C3CCN(CC4CCN(C(=O)/C=C/c5ccc(Cl)c(Cl)c5)CC4)CC3)c[nH]c12  IC50 (HEK293): > 10 µM
Cc1cccc(-n2ncc(Cl)c(Cl)c2=O)c1  IC50 (NCI-H1975; resazurin; 96 h): 0.14 µM
